Screening results: PubChem, The Scripps Research Institute Molecular Screening Center
S1P4 antag: S1P4 receptor antagonists, primary screen, cell-based; Sphingosine 1-phosphate receptor 4 (Homo sapiens), O95977; S1P4-expressing cells, antagonist mode, reporter read-out; inhibition, % at 4.98 µM; 220,000 tested, 0.26% active; AID 1510, 2009; in the data active = inhibition above about 29%
NPY-Y1 antag: NPY-Y1 receptor antagonists, primary screen, cell-based. HEK293-CNG Y1 cells, membrane potential fluorescence; NPY at EC95, then isoproterenol. 200,000 tested, 1% active. Neuropeptide Y receptor type 1 (Homo sapiens), P25929. inhibition, % at 3.6 µM;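 active = inhibition above the campaign mean inhibition of all tested compounds plus 3 SD, cut at about 20% in these data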
Target sequence (P25929 whole entry, looked up): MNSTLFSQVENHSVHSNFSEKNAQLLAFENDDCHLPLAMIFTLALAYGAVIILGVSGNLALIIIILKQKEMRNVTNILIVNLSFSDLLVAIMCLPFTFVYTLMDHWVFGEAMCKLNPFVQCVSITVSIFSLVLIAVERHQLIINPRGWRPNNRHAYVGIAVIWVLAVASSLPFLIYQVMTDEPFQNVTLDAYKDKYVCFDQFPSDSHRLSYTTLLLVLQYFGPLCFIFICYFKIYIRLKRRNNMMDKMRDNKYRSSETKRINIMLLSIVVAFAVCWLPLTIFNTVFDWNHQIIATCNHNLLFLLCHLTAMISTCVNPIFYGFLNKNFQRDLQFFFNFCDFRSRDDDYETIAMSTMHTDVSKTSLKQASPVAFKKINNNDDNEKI
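Test system – HEK293 Y1/CNG channel cell line · Also added – NPY agonist 25 nM, then isoproterenol 1 µM plus Ro 20-1724 25 µM · Compound dosing – one concentration, 3.6 µM, in 0.4% DMSO · Schedule – compound incubation 1 h at room temperature, readout 45 min post-stimulation · Technique – fluorescence, membrane potential probe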
NPY-Y1 PAM-ag: NPY-Y1 receptor potentiators or agonists, primary screen, cell-based | NPY-Y1 expressing cells, potentiator/agonist activation | activation, % at 3.6 µM | AID 1304, 2008 | 220,000 tested, 0.37% active; in the data active = activation above about 33%, passing the limit was not always enough;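 also: cells stimulated with NPY at EC10 then isoproterenol at EC100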
S1P4 agonist: S1P4 receptor agonists, primary screen, cell-based | Sphingosine 1-phosphate receptor 4 (Homo sapiens), O95977 | S1P4-expressing cell line, agonist reporter assay | activation, % at 4.98 µM | 220,000 tested, 0.35% active | AID 1509, 2009; in the data active = activation above about 11%
NPY-Y2 antag: NPY-Y2 receptor antagonists, primary screen, cell-based; Neuropeptide Y receptor type 2 (Homo sapiens), P49146; NPY-Y2 expressing cells, antagonist mode; inhibition, % at 2.7 µM; 140,000 tested, 0.99% active; AID 793, 2007
NPY-Y2 PAM-ag: NPY-Y2 potentiators or agonists, primary screen, cell-based. AID 1359, 2008. 220,000 tested, 0.45% active. cells expressing NPY-Y2, potentiator/agonist read-out. activation, % at 3.6 µM. Neuropeptide Y receptor type 2 (Homo sapiens), P49146; in the data active = activation above about 27%;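 also: cells stimulated with NPY near EC25 plus isoproterenol at EC100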
NPY-Y1 ant conf: NPY-Y1 receptor antagonists, retest of hits, confirmation, HEK293-CNG cells, membrane potential fluorescence, triplicate; shares compounds with NPY-Y1 antag; cAMP; NPY challenge against isoproterenol-raised cAMP; inhibition, % at 3.6 µM; 1,200 tested, 21% active; AID 1254, 2008; in the data active = inhibition above about 20%
NPY-Y2 antag ct: NPY-Y2 receptor antagonists, selectivity check, confirmation, counter-screen for NPY-Y1 antagonist project, HEK293-CNG cells, membrane potential fluorescence, triplicate; shares compounds with NPY-Y1 antag; antagonism; cells given NPY, then isoproterenol; inhibition, % at 3.6 µM; 1,200 tested, 28% active; AID 1255, 2008
Of the large screens only hits and unclear results are named; the others gave an inactive call (follow-up assays come after a bar, where shown). Compounds with a hit are over-represented: about 2.4% of the library has one in this group of screens. Rule as the data show it, unless noted: active = inhibition above about 17%; inactive = the rest.

c1ccc(-c2cc3c(-n4cccc4)ncnc3o2)cc1	NPY-Y1 antag 21.2 | NPY-Y1 ant conf inactive | NPY-Y2 antag ct inactive
CCOC(=O)C1=C(C)NC(=NC)SC1c1ccccc1 (configuration not stated)	none (no result: NPY-Y2 antag)
Cn1nc(C(=O)Nc2cccc(C(F)(F)F)c2)c2ccccc2c1=O	NPY-Y1 antag 29 | NPY-Y1 ant conf inactive | NPY-Y2 antag ct inactive
N#CC1=C(Nc2ccccc2)SC=C(c2ccc(Cl)c(Cl)c2)N=C1N1CCOCC1	NPY-Y1 antag 25 | NPY-Y1 ant conf inactive | NPY-Y2 antag ct inactive
COc1ccc(Nc2ccc(C(=O)O)cc2[N+](=O)[O-])cc1	NPY-Y1 antag 22 | NPY-Y1 ant conf inactive | NPY-Y2 antag ct inactive
CN(C)CCN(Cc1ccccc1)c1ccnc(N(C)C)c1C#N	none
Fc1cccc(NC(=S)NCCc2ccccc2)c1	none
CCN(CC)CCSc1nc2ccccc2c(=S)n1-c1ccccc1	NPY-Y1 antag 57 (no result: NPY-Y2 antag) | NPY-Y1 ant conf 20 | NPY-Y2 antag ct 24
CCN(CC)c1ccc(S(=O)(=O)N2CCOCC2)cc1NC(=O)CN1CCN(Cc2ccccc2)CC1	none (no result: NPY-Y1 antag, NPY-Y2 antag)
COc1ccc(Nc2ccc(C(N)=O)cc2[N+](=O)[O-])cc1	none (no result: NPY-Y2 antag)
N#CC(C#N)C(c1ccsc1)c1c(-c2ccccc2)[nH][nH]c1=O (configuration not stated)	NPY-Y1 antag 23.9 | NPY-Y1 ant conf 34.3 | NPY-Y2 antag ct 34.0
COc1ccc(NC(=S)N2CCC(C(O)(c3ccccc3)c3ccccc3)CC2)cc1	none
Cc1cc(C(C)(C)C)oc1C(=O)N(CC(=O)NC1CCCC1)c1ccc(F)cc1	NPY-Y1 antag 27.4 | NPY-Y1 ant conf inactive | NPY-Y2 antag ct inactive
COC(=O)[C@@]1(Cc2ccc(F)cc2)[C@H]2c3cc(C(=O)N4CCCC4)n(Cc4ccc(C(F)(F)F)nc4)c3C[C@H]2CN1C(=O)c1ccccc1	NPY-Y1 antag 28.0 | NPY-Y1 ant conf 27.7 | NPY-Y2 antag ct inactive
Cc1nnc(SCC(=O)Nc2cccc(S(=O)(=O)N(C)c3ccccc3)c2)s1	none
COC(=O)CNC(=O)C12CC3CC(C1)CC(c1ccc(C)cc1)(C3)C2	none (no result: NPY-Y2 antag)
CCOC(=O)C1CCN(CC(=O)N(CC(C)C)c2c(N)n(CC(C)C)c(=O)[nH]c2=O)CC1	none (no result: NPY-Y2 antag)
COC(=O)c1c(NC(=O)CN2CCCC(C)C2)c2c(C)cccc2n1C (configuration not stated)	NPY-Y1 antag 32.5 | NPY-Y1 ant conf inactive | NPY-Y2 antag ct inactive
Cc1ccc(-n2nc(C)c3c2OC(N)=C(C#N)C3c2ccncc2)cc1 (configuration not stated)	NPY-Y1 antag 24 | NPY-Y1 ant conf inactive | NPY-Y2 antag ct inactive
CCCCOC(=O)c1ccc(NC(=O)c2c(Cl)ccc(Cl)c2OC)cc1	NPY-Y1 antag 24.1 | NPY-Y1 ant conf inactive | NPY-Y2 antag ct inactive
Cc1ccccc1CC1(CO)CCCN(C(=O)c2ccccc2N(C)C)C1 (configuration not stated)	NPY-Y1 antag 28 (no result: NPY-Y2 antag) | NPY-Y1 ant conf inactive | NPY-Y2 antag ct inactive
Cc1ccc(CN(C(=O)c2cc(=O)c3cc(C)cc(C)c3o2)C2CCS(=O)(=O)C2)cc1 (configuration not stated)	none (no result: NPY-Y1 antag, NPY-Y2 antag)
CCOC(=O)c1sc(NC(=O)CC)nc1C	none (no result: NPY-Y2 antag)
COC(=O)c1cnc(N2CCCN(S(=O)(=O)c3ccc(C(F)(F)F)cc3)CC2)nc1C(F)(F)F	none (no result: NPY-Y1 antag, NPY-Y2 antag)
COc1ccc(OC)c(NC(=O)COC(=O)c2c3c(nc4ccccc24)CCCC3)c1	none
Cc1ccc(-n2cccn2)c(CN2CCC(CO)(CCc3ccccc3)CC2)c1	NPY-Y1 antag 45 (no result: NPY-Y2 antag) | NPY-Y1 ant conf inactive | NPY-Y2 antag ct 19
CC[C@H]1OC(=O)[C@H](C)[C@@H](O[C@H]2C[C@@](C)(OC)[C@@H](O)[C@H](C)O2)[C@H](C)[C@@H](O[C@@H]2O[C@H](C)C[C@H](N(C)C)[C@H]2O)[C@](C)(OC)C[C@@H](C)C(=O)[C@H](C)[C@@H](O)[C@]1(C)O	none (no result: NPY-Y2 antag)
Cc1ccc(C(=O)c2cc([N+](=O)[O-])ccc2N2CCCCC2)cc1	NPY-Y1 antag 22.0 | NPY-Y1 ant conf inactive | NPY-Y2 antag ct 26.1
CCN(CC)CCSc1nc(O)c(-c2ccccc2)c(=O)n1-c1ccccc1	none (no result: NPY-Y2 antag)
CCOC(=O)Cn1nc(-c2ccc(C)cc2)c2ccccc2c1=O	none (no result: NPY-Y2 antag)
O=C(NC1CCCCC1)C(c1cccs1)N(Cc1cccs1)C(=O)c1ccco1 (configuration not stated)	NPY-Y1 antag 46.6 | NPY-Y1 ant conf inactive | NPY-Y2 antag ct inactive
CCOC(=O)C1(Cc2cccc(OC)c2)CCN(Cc2cccn2-c2nccs2)CC1	none (no result: NPY-Y2 antag)
FC(F)(F)c1ccnc(NCc2ccco2)n1	none (no result: NPY-Y1 antag, NPY-Y2 antag)
O=C(/C=C/c1cccc([N+](=O)[O-])c1)Nc1cccc(NC(=O)c2cccs2)c1	none
O=C(Cn1ccc(C(F)(F)F)n1)N=Nc1c(O)[nH]c2ccccc12	NPY-Y1 antag 38 (no result: NPY-Y2 antag) | NPY-Y1 ant conf 36 | NPY-Y2 antag ct 40
COC(=O)c1ccc(-n2c(C)cc(/C=N/Nc3nc(C)cc(=O)[nH]3)c2C)cc1	none (no result: NPY-Y1 antag, NPY-Y2 antag)
O=C(CCSc1ccccc1)OCn1nnc2ccccc2c1=O	none (no result: NPY-Y2 antag)
CC(C)(C)NC(=O)c1oc2ccccc2c1COc1ccccc1	NPY-Y1 antag 28.0 | NPY-Y1 ant conf 26.4 | NPY-Y2 antag ct inactive
CC(=O)c1cc(CC=C(C)C)c(O)cc1O	none
Fc1ccc(-c2nn3c(C4COc5ccccc5O4)nnc3s2)cc1 (configuration not stated)	NPY-Y1 antag 21 | NPY-Y1 ant conf inactive | NPY-Y2 antag ct inactive
COc1ccc(C2N(c3ccc(Cl)cc3)N=C(C(C)=O)N(C)N2C(C)=O)cc1 (configuration not stated)	NPY-Y1 antag 29 (no result: NPY-Y2 antag) | NPY-Y1 ant conf 20 | NPY-Y2 antag ct inactive
CC(=O)NCC1(O)CCCC(C)C1 (configuration not stated)	none (no result: NPY-Y1 antag, NPY-Y2 antag)
